What was measured:
[1] = Selectivity index, ratio of IC50 for rat L6 cells to IC50 for amastigote forms of Leishmania donovani MHOM/ET/67/L82
Leishmania donovani = experiment: Antileishmanial activity against axenic amastigote forms of Leishmania donovani MHOM/ET/67/L82 assessed as inhibition of growth; assay type: functional, organism-based
Summary of the method: (§1)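 Parasite growth assay run in 96-well format per an earlier protocol. Dose–response curves were constructed, and the 50% growth-inhibitory concentration was calculated by linear regression from the sigmoidal dose–inhibition curves.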

Trypanosoma cruzi [2] = experiment: Antichagasic activity against amastigote forms of Trypanosoma cruzi Tulahuen C4 assessed as inhibition of growth; assay type: functional, organism-based; summary of the method: as §1
[3] = Selectivity index, ratio of IC50 for rat L6 cells to IC50 for amastigote forms of Trypanosoma cruzi Tulahuen C4
[4] = Selectivity index, ratio of IC50 for rat L6 cells to IC50 for bloodstream trypomastigote forms of Trypanosoma brucei rhodesiense STIB 900
[5] = test system: Trypanosoma brucei rhodesiense; experiment: Antitrypanosomal activity against bloodstream trypomastigote forms of Trypanosoma brucei rhodesiense STIB 900 assessed as inhibition of growth; assay type: functional, organism-based; summary of the method: as §1
L6 = experiment: Cytotoxicity against rat L6 cells assessed as cell viability; assay type: cell-based
Trypanosoma cruzi [6] = experiment: Activity of histidine tagged recombinant Trypanosoma cruzi type 1 nitroreductase assessed as NADH oxidation at 100 uM by spectrophotometry method
Summary of the method: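 Purified recombinant T. cruzi type I nitroreductase, prepared and assayed per earlier work. Specific activity expressed as NADH oxidized per min per mg protein.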

[7] = test system: Trypanosoma brucei brucei; experiment: Antimicrobial activity against bloodstream forms of Trypanosoma brucei brucei assessed as reduction in cell viability after 3 days by alamar blue assay; assay type: functional, organism-based; details: 72 h
[8] = test system: Trypanosoma brucei brucei; experiment: Activity of histidine tagged recombinant Trypanosoma brucei brucei type 1 nitroreductase assessed as NADH oxidation at 100 uM by spectrophotometry method
Summary of the method: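 Purified recombinant his-tagged T. b. brucei type I nitroreductase. Each nitrotriazole substrate at 100 µM with NADH at 100 µM. NADH oxidation followed spectrophotometrically at 340 nm. Specific activity expressed as nmol NADH oxidized per min per mg enzyme.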

[9] = test system: Trypanosoma brucei brucei; experiment: Ratio of IC50 for bloodstream forms of Trypanosoma brucei brucei overexpressing type I nitroreductase in absence of tetracycline to IC50 for bloodstream forms of Trypanosoma brucei brucei overexpressing type I nitroreductase in presence of tetracycline; assay type: functional
[10] = test system: Trypanosoma brucei brucei; experiment: Antimicrobial activity against bloodstream forms of Trypanosoma brucei brucei overexpressing type I nitroreductase assessed as reduction in cell viability after 3 days by alamar blue assay in presence of tetracycline; assay type: functional, organism-based; details: 72 h
[11] = test system: Trypanosoma brucei brucei; experiment: Antimicrobial activity against bloodstream forms of Trypanosoma brucei brucei overexpressing type I nitroreductase assessed as reduction in cell viability after 3 days by alamar blue assay in absence of tetracycline; assay type: functional, organism-based; details: 72 h
Trypanosoma cruzi [12] = experiment: Antichagasic activity against firefly luciferase expressing trypamastigote forms of transgenic Trypanosoma cruzi Y infected in Balb/c mouse assessed as reduction in parasite level at 15 mg/kg/day, ip dosed for 10 days by luciferase reporter gene assay; assay type: functional; details: 240 h
Summary of the method: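 Balb/c mice were infected with luciferase-expressing T. cruzi Y trypomastigotes and imaged at baseline after i.p. D-luciferin 150 mg/kg in PBS. Ratio = post-treatment / pre-treatment luciferase signal per animal; group mean ± SD.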

[13] = Half life in human liver S9 microsomes in presence of NADPH by LC-MS/MS method
[14] = Half life in human liver S9 microsomes in absence of NADPH by LC-MS/MS method
Cytochrome P450 2D6 = Cytochrome P450 2D6 (Homo sapiens, UniProt P10635); experiment: Inhibition of CYP2D6 in human Liver microsomes after 5 mins by LC-MS/MS method
Cytochrome P450 2C9 = Cytochrome P450 2C9 (Homo sapiens, UniProt P11712); experiment: Inhibition of CYP2C9 in human Liver microsomes after 5 mins by LC-MS/MS method
[15] = Efflux ratio of permeability from basolateral to apical side over apical to basolateral side in human Caco2 cells after 2 hrs by LC-MS/MS method; details: Caco-2
Cytochrome P450 2C19 = Cytochrome P450 2C19 (Homo sapiens, UniProt P33261); experiment: Inhibition of CYP2C19 in human Liver microsomes after 35 mins by LC-MS/MS method
Cytochrome P450 2C8 = target: T1, Cytochrome P450 2C8 (Homo sapiens, UniProt P10632); experiment: Inhibition of CYP2C8 in human Liver microsomes after 5 mins by LC-MS/MS method
T1 sequence (P10632 whole entry): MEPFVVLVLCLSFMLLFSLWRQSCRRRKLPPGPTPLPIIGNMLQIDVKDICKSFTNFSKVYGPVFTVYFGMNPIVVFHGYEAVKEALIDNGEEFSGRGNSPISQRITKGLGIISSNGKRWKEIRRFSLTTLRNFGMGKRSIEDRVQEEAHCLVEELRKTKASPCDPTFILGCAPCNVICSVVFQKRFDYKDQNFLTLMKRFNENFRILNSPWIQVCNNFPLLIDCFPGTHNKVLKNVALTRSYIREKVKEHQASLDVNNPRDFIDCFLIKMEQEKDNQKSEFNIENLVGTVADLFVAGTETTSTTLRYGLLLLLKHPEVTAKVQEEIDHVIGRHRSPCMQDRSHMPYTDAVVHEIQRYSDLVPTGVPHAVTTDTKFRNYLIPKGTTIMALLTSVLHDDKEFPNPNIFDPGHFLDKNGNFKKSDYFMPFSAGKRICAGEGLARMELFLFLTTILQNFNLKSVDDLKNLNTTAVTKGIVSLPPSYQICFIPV

Cytochrome P450 3A4 = Cytochrome P450 3A4 (Homo sapiens, UniProt P08684); experiment: Inhibition of CYP3A4 in human Liver microsomes after 5 mins by LC-MS/MS method
Mus musculus = experiment: Toxicity in Balb/c mouse infected with firefly luciferase expressing trypamastigote forms of transgenic Trypanosoma cruzi Y at 15 mg/kg/day, ip dosed for 10 days; assay type: organism-based; details: in vivo, 240 h

Cytochrome P450 2C9, sequence (P11712 whole entry): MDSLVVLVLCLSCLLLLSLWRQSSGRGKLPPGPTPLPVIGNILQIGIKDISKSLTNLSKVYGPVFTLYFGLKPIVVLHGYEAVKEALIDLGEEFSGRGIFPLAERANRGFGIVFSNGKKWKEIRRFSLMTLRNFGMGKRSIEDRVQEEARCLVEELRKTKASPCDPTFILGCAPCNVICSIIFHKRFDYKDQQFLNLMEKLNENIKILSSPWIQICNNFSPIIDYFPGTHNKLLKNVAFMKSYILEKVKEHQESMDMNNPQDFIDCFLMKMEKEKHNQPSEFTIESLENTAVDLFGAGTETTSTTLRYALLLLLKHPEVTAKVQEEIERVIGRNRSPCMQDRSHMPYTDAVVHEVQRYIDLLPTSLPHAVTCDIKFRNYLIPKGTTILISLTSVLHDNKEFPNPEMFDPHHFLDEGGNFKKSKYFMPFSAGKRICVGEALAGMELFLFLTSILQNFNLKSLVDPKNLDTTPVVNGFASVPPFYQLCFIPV
Cytochrome P450 2D6, sequence (P10635 whole entry): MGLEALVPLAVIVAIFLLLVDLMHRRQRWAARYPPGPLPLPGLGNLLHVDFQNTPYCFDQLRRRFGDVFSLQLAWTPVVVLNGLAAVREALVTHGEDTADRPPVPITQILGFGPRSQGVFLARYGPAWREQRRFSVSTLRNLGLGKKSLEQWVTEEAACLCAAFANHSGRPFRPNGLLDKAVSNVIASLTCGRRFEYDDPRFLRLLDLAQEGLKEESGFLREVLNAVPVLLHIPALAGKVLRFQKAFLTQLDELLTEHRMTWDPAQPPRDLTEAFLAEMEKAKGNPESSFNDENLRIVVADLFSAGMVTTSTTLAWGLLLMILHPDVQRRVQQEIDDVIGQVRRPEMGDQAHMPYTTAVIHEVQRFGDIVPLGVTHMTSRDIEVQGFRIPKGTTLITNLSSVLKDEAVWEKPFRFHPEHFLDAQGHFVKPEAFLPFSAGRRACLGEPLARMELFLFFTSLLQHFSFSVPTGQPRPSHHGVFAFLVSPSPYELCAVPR
Cytochrome P450 2C19, sequence (P33261 whole entry): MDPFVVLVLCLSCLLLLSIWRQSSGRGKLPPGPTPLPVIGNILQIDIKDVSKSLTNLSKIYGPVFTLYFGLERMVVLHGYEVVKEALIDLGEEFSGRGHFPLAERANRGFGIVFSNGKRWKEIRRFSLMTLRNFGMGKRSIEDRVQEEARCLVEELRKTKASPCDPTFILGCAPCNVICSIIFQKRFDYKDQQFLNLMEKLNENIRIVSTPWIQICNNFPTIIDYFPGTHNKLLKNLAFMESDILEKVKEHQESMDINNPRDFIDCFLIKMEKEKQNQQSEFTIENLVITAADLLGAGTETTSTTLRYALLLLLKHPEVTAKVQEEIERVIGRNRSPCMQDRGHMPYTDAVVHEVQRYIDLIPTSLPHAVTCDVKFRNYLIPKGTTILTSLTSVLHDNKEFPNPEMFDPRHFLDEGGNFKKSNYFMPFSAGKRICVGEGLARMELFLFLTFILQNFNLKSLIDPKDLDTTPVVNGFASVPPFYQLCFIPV
Cytochrome P450 3A4, sequence (P08684 whole entry): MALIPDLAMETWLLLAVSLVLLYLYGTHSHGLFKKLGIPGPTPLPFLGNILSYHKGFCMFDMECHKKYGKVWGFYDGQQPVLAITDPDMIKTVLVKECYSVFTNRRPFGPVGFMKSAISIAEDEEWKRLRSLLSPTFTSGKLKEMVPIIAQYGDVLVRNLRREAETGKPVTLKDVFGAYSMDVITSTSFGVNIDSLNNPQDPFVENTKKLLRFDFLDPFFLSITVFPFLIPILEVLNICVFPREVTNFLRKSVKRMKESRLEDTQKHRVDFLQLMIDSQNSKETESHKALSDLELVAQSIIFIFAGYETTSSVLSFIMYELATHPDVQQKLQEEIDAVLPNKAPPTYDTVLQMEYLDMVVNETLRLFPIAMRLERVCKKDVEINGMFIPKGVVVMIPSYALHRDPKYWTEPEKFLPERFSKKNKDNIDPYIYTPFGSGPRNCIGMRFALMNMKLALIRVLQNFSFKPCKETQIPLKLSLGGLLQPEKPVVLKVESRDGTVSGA

| Structure (SMILES) | selectivity ratio ([1]; L6 cells) | IC50 (Leishmania donovani) | IC50 (Trypanosoma cruzi [2]) | selectivity ratio ([3]; L6 cells) | selectivity ratio ([4]; L6 cells) | IC50 [5] | IC50 (L6) | Activity (Trypanosoma cruzi [6]) | IC50 [7] | Activity [8] | other results |
| --- | --- | --- | --- | --- | --- | --- | --- | --- | --- | --- | --- |
| N#Cc1ccccc1N1CCN(CC(=O)N2CCN(c3ccccc3C#N)CC2)CC1 | 4 | 24.3 µM | 25.7 µM | 5 | 9.9 | 12.8 µM | 127 µM | – | – | – | – |
| O=C(Cn1cnc([N+](=O)[O-])n1)N1CCN(c2ncccn2)CC1 | 6.52 | 22.9 µM | 10 µM | 15 | 4.5 | 33.4 µM | 150 µM | 743 nmol/min/mg | > 30 µM | 2060 nmol/min/mg | – |
| N#Cc1ccccc1N1CCN(C(=O)Cn2cnc([N+](=O)[O-])n2)CC1 | 15 | 14.6 µM | 2.85 µM | 75 | 19 | 11.3 µM | 213 µM | – | – | – | – |
| Cc1ccc(N2CCN(C(=O)Cn3cnc([N+](=O)[O-])n3)CC2)cc1 | 14 | 10.8 µM | 1.33 µM | 112 | 15 | 9.91 µM | 148 µM | 787 nmol/min/mg | > 30 µM | 2190 nmol/min/mg | – |
| O=C(CN1CCN(c2ccc(Cl)c(Cl)c2)CC1)N1CCN(c2ccc(Cl)c(Cl)c2)CC1 | 3 | 6.27 µM | 1.81 µM | 11 | < 1 | 26 µM | 20.2 µM | – | – | – | – |
| O=C(Cn1cnc([N+](=O)[O-])n1)N1CCN(c2ccc(C(F)(F)F)cc2)CC1 | 108 | 1.88 µM | 0.596 µM | 340 | 48 | 4.22 µM | 202 µM | 707 nmol/min/mg | 17.5 µM | 2190 nmol/min/mg | Ratio IC50 [9]: 16; IC50 [10]: 0.85 µM; IC50 [11]: 13.6 µM |
| O=C(Cn1ccnc1[N+](=O)[O-])NCc1ccccc1 [BENZNIDAZOLE] | – | – | – | – | – | – | – | 680 nmol/min/mg | – | 1540 nmol/min/mg | inhibition in vivo at 15 mg/kg/day (Trypanosoma cruzi [12]): 99% |
| O=C(Cn1cnc([N+](=O)[O-])n1)N1CCN(Cc2ccc(C(F)(F)F)cc2)CC1 | – | 9.7 µM | 0.862 µM | – | – | 1.39 µM | 111 µM | 701 nmol/min/mg | 26 µM | 3800 nmol/min/mg | half-life [13]: > 3 h; half-life [14]: > 3 h; IC50 [10]: 1.78 µM; IC50 [11]: > 30 µM |
| COc1ccc(N2CCN(C(=O)Cn3cnc([N+](=O)[O-])n3)CC2)cc1 | 7.18 | 18.5 µM | 2.42 µM | 54.7 | 8.1 | 16.4 µM | 133 µM | – | – | – | – |
| O=C(Cn1cnc([N+](=O)[O-])n1)N1CCN(c2ccc(Cl)cc2)CC1 | > 30 | 9.39 µM | 1.12 µM | > 254 | > 4 | 74.3 µM | > 285 µM | 761 nmol/min/mg | > 30 µM | 2180 nmol/min/mg | – |
| O=C(Cn1cnc([N+](=O)[O-])n1)N1CCN(C(c2ccccc2)c2ccc(Cl)cc2)CC1 (centres undefined) | 14.6 | 1.45 µM | 0.073 µM | 302 | 6.43 | 3.41 µM | 21.9 µM | 672 nmol/min/mg | 2.75 µM | 3910 nmol/min/mg | Ratio IC50 [9]: 3.7; IC50 [10]: 1.04 µM; IC50 [11]: 3.86 µM |
| O=C(Cn1cnc([N+](=O)[O-])n1)N1CCN(c2ccccn2)CC1 | 9.35 | 18.5 µM | 4.64 µM | 37.3 | 8.98 | 19.3 µM | 173 µM | – | – | – | – |
| Cc1ccc(N2CCN(CC(=O)N3CCN(c4ccc(C)cc4)CC3)CC2)cc1 | 9 | 24.2 µM | 29.8 µM | 7 | 8.1 | 26.3 µM | 213 µM | – | – | – | – |
| O=C(Cn1cnc([N+](=O)[O-])n1)N1CCN(Cc2ccc(Cl)c(Cl)c2)CC1 | – | 8.13 µM | 0.298 µM | – | – | 0.231 µM | 59.9 µM | 745 nmol/min/mg | 3.59 µM | 3730 nmol/min/mg | IC50 (Cytochrome P450 2D6): > 20 µM; IC50 (Cytochrome P450 2C9): > 20 µM; efflux ratio at 2 h [15]: 0.91; selectivity ratio ([1]; l6): 7.36; IC50 (Cytochrome P450 2C19): > 20 µM; Ratio IC50 [9]: 7.2; selectivity ratio ([3]; l6): 201; IC50 (Cytochrome P450 2C8): > 20 µM; IC50 [10]: 0.58 µM; IC50 [11]: 4.13 µM; IC50 (Cytochrome P450 3A4): > 20 µM; selectivity ratio ([4]; l6): 260 |
| O=C(Cn1cnc([N+](=O)[O-])n1)N1CCN(C(=O)C2CC2)CC1 | 5.12 | 30.6 µM | 148 µM | 1.05 | 1.83 | 85.2 µM | 156 µM | – | – | – | – |
| O=C(Cn1ccnc1[N+](=O)[O-])N1CCN(c2ncccn2)CC1 | 2.11 | 133 µM | 142 µM | 1.97 | 1.79 | 157 µM | 280 µM | – | – | – | – |
| O=C(Cn1cnc([N+](=O)[O-])n1)N1CCN(c2ccc(Cl)c(Cl)c2)CC1 | 89 | 1.22 µM | 0.169 µM | 641 | 24 | 4.48 µM | 108 µM | 753 nmol/min/mg | 4.73 µM | 2320 nmol/min/mg | Activity (Mus musculus): Non-toxic; Ratio IC50 [9]: 12.3; IC50 [10]: 0.65 µM; IC50 [11]: 7.97 µM; inhibition in vivo at 15 mg/kg/day (Trypanosoma cruzi [12]): 77% |
| O=C(CN1CCN(c2ccc(C(F)(F)F)cc2)CC1)N1CCN(c2ccc(C(F)(F)F)cc2)CC1 | 6 | 5.03 µM | 2.71 µM | 12 | 1.2 | 24.6 µM | 31.7 µM | – | – | – | – |
| O=C(CN1CCN(c2ccc(Cl)cc2)CC1)N1CCN(c2ccc(Cl)cc2)CC1 | 6 | 18 µM | 6.06 µM | 19 | 9 | 12.6 µM | 116 µM | – | – | – | – |

From ChEMBL document CHEMBL3632593, “3-Nitrotriazole-based piperazides as potent antitrypanosomal agents” (Eur J Med Chem, 2015)
